Screening data (PubChem BioAssay)
Sampled rows, rich in hits. Any-hit rate of the full collection: about 2.3%.
CR mimetic SO = caloric restriction mimetics inhibiting age-related superoxide in yeast; superoxide response (% of plate mean), % at 10 µM; S. cerevisiae aged cells, superoxide DHE fluorescence; stronger effect = lower value; actives 0.18% (n = 330,000); AID 2690;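 active = superoxide response under a set limit, about three screen SD below normal, cut at about 65% in these data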;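 also: yeast aged for seven days with compound at 30 °C before DHE staining; 100% = average MFI of all compound-treated wells on the plate with controls excluded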
TRPC4 act = activators of mouse TRPC4 channel. Q9QUQ5. AID 2237. B-score at 10 µM. actives 0.49% (n = 310,000). HEK293 TRPC4beta/mu-opioid, Fluo4 calcium fluorescence; stronger effect = higher value;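 active = B-score above 5 SD of library B-scores, and initial fluorescence ratio not above library mean plus 5 SD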;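 also: positive B-score marks a calcium rise read as TRPC4 activation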
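Test system: HEK293 cells stably co-expressing mouse TRPC4beta and mu-opioid receptor | Schedule: Fluo4 dye loading 45 min at room temperature, 110 s recording | Measured by: Kinetic Fluo4 calcium fluorescence, 5 s baseline at 1 Hz | Evaluation: B score of integrated ratio | Controls: Buffer (low) and maximal DAMGO (high)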
TRPC4 block = blocks the mouse TRPC4 cation channel; AID 2247; HEK293 TRPC4beta/mu-opioid, DAMGO-evoked Fluo4 calcium flux; stronger effect = lower value; B-score at 10 µM; Q9QUQ5; actives 0.39% (n = 300,000);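 active = B-score over 3 SD under the library average, no early fluorescence shift, positive overall ratio signal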
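Assay system: Stable TRPC4beta/mu-opioid receptor HEK293 cells | Reagent: DAMGO in two steps, submaximal then maximal | Compound dosing: Single concentration per test compound | Signal: Fluo4 Ca2+ flux fluorescence | Evaluation: Per-well B score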
TRPC6 inh = inhibitors of mouse TRPC6 channel. Q61143. HEK293-TRPC6, membrane potential dye, ACh-evoked depolarization; stronger effect = lower value. B-score at 10 µM. AID 2553. actives 1.1% (n = 310,000);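 active = B-score under library mean minus 3 SD, initial fluorescence not abnormally high, positive integrated signal ratio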;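 also: B-score derived from integrated fluorescence ratio over the kinetic read; more negative B-score means stronger inhibition of depolarization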
Target sequence (Q61143 whole entry, looked up): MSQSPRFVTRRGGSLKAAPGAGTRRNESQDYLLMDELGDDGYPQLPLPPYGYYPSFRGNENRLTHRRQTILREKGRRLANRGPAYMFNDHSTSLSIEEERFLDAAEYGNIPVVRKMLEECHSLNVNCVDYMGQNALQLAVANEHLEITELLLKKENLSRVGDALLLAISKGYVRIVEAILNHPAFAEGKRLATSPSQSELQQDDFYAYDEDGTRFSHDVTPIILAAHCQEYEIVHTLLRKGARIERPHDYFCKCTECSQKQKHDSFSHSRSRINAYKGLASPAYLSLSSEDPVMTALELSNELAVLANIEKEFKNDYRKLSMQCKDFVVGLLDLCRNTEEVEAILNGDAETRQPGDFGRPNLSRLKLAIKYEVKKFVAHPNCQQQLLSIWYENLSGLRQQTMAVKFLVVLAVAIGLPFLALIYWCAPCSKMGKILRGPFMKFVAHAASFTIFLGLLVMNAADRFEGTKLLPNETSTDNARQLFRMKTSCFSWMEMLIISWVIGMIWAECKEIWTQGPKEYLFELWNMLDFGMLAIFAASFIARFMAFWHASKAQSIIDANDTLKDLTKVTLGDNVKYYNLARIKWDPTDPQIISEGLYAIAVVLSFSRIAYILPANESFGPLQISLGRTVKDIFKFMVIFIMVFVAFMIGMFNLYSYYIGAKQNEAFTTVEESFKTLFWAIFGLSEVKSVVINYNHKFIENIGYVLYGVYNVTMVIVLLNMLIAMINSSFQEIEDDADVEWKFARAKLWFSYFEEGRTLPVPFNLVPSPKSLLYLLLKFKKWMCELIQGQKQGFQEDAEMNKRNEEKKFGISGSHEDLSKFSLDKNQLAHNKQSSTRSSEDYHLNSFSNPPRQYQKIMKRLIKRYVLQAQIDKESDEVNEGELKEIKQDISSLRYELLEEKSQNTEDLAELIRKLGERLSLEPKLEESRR
TRPC4 PAM = allosterically enhances the mouse TRPC4 cation channel. Q9QUQ5. HEK293 TRPC4beta/mu-opioid, DAMGO EC20, Fluo-4 Ca2+ flux; stronger effect = higher value. B-score at 10 µM. actives 0.42% (n = 310,000);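 active = B-score of calcium response area above 5 SD of library B-scores, with initial fluorescence ratio within 5 SD of library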;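 also: B-score of integrated fluorescence ratio over time as area under calcium response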
TRPC6 activator = activates the mouse TRPC6 cation channel. Q61143. HEK293-TRPC6 membrane potential dye fluorescence; stronger effect = higher value. B-score at 10 µM. actives 0.13% (n = 310,000). AID 2550;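 active = B-score of the integrated fluorescence ratio above library mean plus 3 SD, and starting fluorescence ratio within library mean plus 5 SD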;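 also: higher score means more depolarization so channel activation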
TRPC4 sel inh 2 = mouse TRPC4 off-target activity of TRPC6 inhibitors, second screen | actives 42% (n = 920) | HEK293 TRPC4/MOR, membrane potential dye fluorescence; channel activated by saturating DAMGO dose | inhibition, % at 10 µM | shares compounds with TRPC6 inh;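 active = compounds whose fluorescence signal differed from control wells by over 3 SD, either direction, in both duplicate plates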
TRPC4 spec = mouse TRPC4 off-target activity of TRPC6 inhibitors; shares compounds with TRPC6 inh; HEK293 TRPC4/mu-opioid, membrane potential fluorescence; activity change, negative = inhibition, % at 10 µM; actives 61% (n = 920); AID 2777;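 active = rise or fall in signal beyond 3 SD of buffer-only wells in both replicate plates, either sign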;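 also: integrated kinetic ratio of fluorescence range over baseline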
HEK293 MPD ctr 2-1 = second check of TRPC6 inhibitor effects in parental HEK293 cells. shares compounds with TRPC6 inh. parental HEK293 membrane potential dye fluorescence; maximal acetylcholine challenge after compound addition. signal change vs control, % at 10 µM. actives 31% (n = 920). AID 2779;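 active = membrane potential signal moving either way by over 3 SD of the maximum-effect control, in both duplicate plates, meaning non-specific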
HEK293 MPD ctr-1 = counter-screen for TRPC6 inhibitors: effect in parental HEK293 cells. actives 60% (n = 920). AID 2780. shares compounds with TRPC6 inh. parental HEK293 membrane potential dye fluorescence. membrane potential signal change, % at 10 µM;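 active = membrane potential signal shifting up or down by more than 3 SD of buffer-only wells, on both duplicate plates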
HEK293 MPD ctr-2 = parental HEK293 nonspecific activity of TRPC6 modulators | membrane potential dye fluorescence | shares compounds with TRPC6 inh | membrane potential signal change, % at 10 µM | AID 488924 | actives 51% (n = 2,400);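 active = membrane potential signal moves up or down beyond 5 SD from buffer-only wells, on both duplicate plates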
HEK293 MPD ctr 2-2 = second counter-screen for TRPC6 modulators: effect in parental HEK293 cells | shares compounds with TRPC6 inh | membrane potential dye fluorescence; after compound, maximal acetylcholine stimulation | inhibition, % at 10 µM | actives 14% (n = 2,400) | AID 488926;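 active = membrane potential signal drops by more than 5 SD from the mean control signal, in both duplicate plates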;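 also: plate controls were acetylcholine ECmax control wells for no effect and buffer only wells for full effect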
TRPC4 ctr mod = selectivity of TRPC6 modulators against mouse TRPC4; shares compounds with TRPC6 inh; HEK293 TRPC4/mu-opioid, membrane potential fluorescence; percent change from control (negative = decrease, positive = increase), % at 10 µM; actives 69% (n = 2,400); AID 488927;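 active = membrane potential signal moved up or down beyond 5 SD of buffer control wells, in both duplicate plates, actives on both sides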;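 also: plate controls were assay buffer wells for no effect and DAMGO maximal-effect wells for full effect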
TRPC4/MOR inh 2 = second selectivity test of TRPC6 modulators against mouse TRPC4; shares compounds with TRPC6 inh; HEK293 TRPC4/mu-opioid, membrane potential dye fluorescence; stimulated with maximal-effect DAMGO; inhibition, % at 10 µM; actives 55% (n = 2,400);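 active = drop in membrane potential signal beyond 5 SD of the control wells in both duplicate plates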;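 also: TRPC4 counter screen for TRPC6 hits run under conditions tuned for TRPC6 not TRPC4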
TRPC6 inh conf = mouse TRPC6 inhibitor confirmation; actives 43% (n = 3,300); inhibition, % at 10 µM; AID 488960; shares compounds with TRPC6 inh; HEK293-TRPC6, membrane potential dye, ACh-evoked depolarization;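 active = fluorescence ratio falls more than 5 SD below the full-stimulation control mean, in both duplicate runs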;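 also: integrated fluorescence ratio of peak minus minimum over baseline after agonist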
TRPC6 act confirm = mouse TRPC6 activator confirmation; shares compounds with TRPC6 inh; HEK293-TRPC6 membrane potential dye fluorescence, FDSS; activation, % at 10 µM; actives 11% (n = 2,800);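 active = ratio signal rise beyond 5 SD above unstimulated control wells' mean, seen in both duplicate runs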;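 also: plate controls were buffer EC0 wells for no effect and acetylcholine ECmax response for full effect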
Starred values were filed as active, the others as inactive; i = inactive; · = no result shown.

SMILES	CR mimetic SO	TRPC4 act	TRPC4 block	TRPC6 inh	TRPC4 PAM	TRPC6 activator	HEK293 MPD ctr-2	HEK293 MPD ctr 2-2	TRPC4 ctr mod	TRPC4/MOR inh 2	TRPC6 inh conf	TRPC6 act confirm	others
Cc1ccc(NC(=O)CN(C)CCOc2ccccc2)c([N+](=O)[O-])c1	98	i	i	i	i	i	·	·	·	·	·	·
Cc1cc(C)cc(N(CC(=O)NC(C)(C)C)C(=O)CNC(=O)c2cccs2)c1	95	i	i	-5.4*	i	i	i	i	i	i	i	i
CC(=O)c1cccc(NC(=O)CSc2nc3ccccc3c(=O)n2CCCN2CCOCC2)c1	91	·	·	·	·	·	·	·	·	·	·	·
CN1CC=C2C(C#N)=C(N)C(C#N)(C#N)[C@H](c3cccc(Cl)c3)C2C1 (stereo not given in full)	112	i	i	i	i	i	·	·	·	·	·	·
CC(=O)c1ccc(N2CCN(c3ccc(S(=O)(=O)NCCN(C)C)cc3[N+](=O)[O-])CC2)cc1	106	i	i	i	i	i	·	·	·	·	·	·
CCOc1ccc(Cl)cc1/C=N/O	105	i	-6*	-8.7*	i	13*	104%*	i	21%*	41%*	78%*	115%*
Cc1ccc(-c2cc3cccc[n+]3cc2-c2ccc(C)cc2)cc1	104	i	i	-5.8*	i	i	-134%*	i	-20%*	29%*	60%*	i
CN(CC(=O)Nc1ccc(S(N)(=O)=O)cc1)C1CCCCC1	95	i	i	i	i	i	·	·	·	·	·	·
CC(C)C(O)(C#CCN1CCCCCC1)c1ccccc1 (stereo not given)	105	i	i	-7.1*	i	i	·	·	·	·	61%*	·	TRPC4 sel inh 2=i;TRPC4 spec=13%*;HEK293 MPD ctr 2-1=i;HEK293 MPD ctr-1=11%*
O=S(=O)(NC1CCCCC1N1CCOCC1)c1ccc(Cl)cc1 (stereo not given)	97	i	i	i	i	i	·	·	·	·	·	·
Cc1ccc(-c2csc(=Nc3cccnc3)n2CCCn2ccnc2)cc1C	93	i	i	-5.4*	i	i	106%*	i	15%*	65%*	44%*	·
